Compounds with a hit are over-represented: about 2.8% of the library has one in this group of screens.
ABHD4 inh – ABHD4 inhibitors, primary screen, biochemical, fluorescence polarization, mouse; (Lyso)-N-acylphosphatidylethanolamine lipase (Mus musculus), Q8VD66; purified mABHD4, FP-Rh probe fluorescence polarization; inhibition, % at 8.92 µM; hit rate 0.54% among 370,000;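 active means inhibition exceeding the mean over every tested compound plus 3 SD, cut at about 30% in these data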;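 further: 0% = plate median of compound wells and 100% = S159A mutant with DMSO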
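Assay system: mouse ABHD4 enzyme, wild type / Also added: fluorescent activity-based probe FP-Rh / Doses: single nominal dose of 8.92 µM, 0.89% DMSO final / Timing: 45 min compound pre-incubation plus 60 min probe step, 25 °C / Signal: FP readout, ex 525 nm / em 598 nm / Control set: S159A mutant/DMSO as 100%, compound-well median as 0%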
pPAFAH inh – pPAFAH enzyme inhibitors, primary screen, biochemical, fluorescence polarization, human; Platelet-activating factor acetylhydrolase (Homo sapiens), Q13093; recombinant pPAFAH, FP-rhodamine probe fluorescence polarization; inhibition, % at 3.39 µM; hit rate 1.5% among 330,000; AID 463082, 2010;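 active means inhibition above the mean inhibition across the screen plus 3 SD, cut at about 25% in these data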;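 further: inhibitors block binding of the rhodamine activity-based probe so polarization drops; 0% = enzyme with DMSO and 100% = wells lacking pPAFAH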
HTRA1 inh – HTRA1 serine protease inhibitors, primary screen, biochemical, fluorescence polarization, HTS. hit rate 0.5% among 340,000. Q92743. recombinant HTRA1, FP-rhodamine activity-based probe. inhibition, % at 5.96 µM; in the data active means inhibition above about 36%;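 further: 0% = enzyme with DMSO and 100% = wells lacking enzyme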
PAFAH1B2 inh – PAFAH1B2 enzyme inhibitors, primary screen, biochemical, fluorescence polarization, human; Platelet-activating factor acetylhydrolase IB subunit alpha2 (Homo sapiens), P68402; recombinant PAFAH1B2, FP-rhodamine activity probe; inhibition, % at 3.39 µM; hit rate 1.2% among 340,000;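 active means inhibition above the mean of all tested compounds plus 3 SD, cut at about 24% in these data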;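 further: 0% = enzyme with DMSO and 100% = wells lacking PAFAH1B2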
Target sequence (P68402 whole entry, looked up): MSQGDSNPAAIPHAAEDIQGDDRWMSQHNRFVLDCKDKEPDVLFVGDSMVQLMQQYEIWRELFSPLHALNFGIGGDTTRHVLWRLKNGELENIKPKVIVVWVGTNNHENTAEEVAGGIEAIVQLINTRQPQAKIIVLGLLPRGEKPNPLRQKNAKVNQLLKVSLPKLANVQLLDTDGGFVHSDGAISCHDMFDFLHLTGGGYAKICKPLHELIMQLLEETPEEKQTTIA
PAFAH1B3 FP inh – PAFAH1B3 enzyme inhibitors, primary screen, biochemical, fluorescence polarization, human; recombinant PAFAH1B3, FP-rhodamine probe; hit rate 0.28% among 340,000; Platelet-activating factor acetylhydrolase IB subunit alpha1 (Homo sapiens), Q15102; inhibition, % at 3.39 µM;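 active means inhibition above the screen-wide average of all tested compounds plus 3 SD, cut at about 25% in these data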;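 further: 0% = enzyme with DMSO only and 100% = wells lacking PAFAH1B3 protein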
Target sequence (Q15102 whole entry, looked up): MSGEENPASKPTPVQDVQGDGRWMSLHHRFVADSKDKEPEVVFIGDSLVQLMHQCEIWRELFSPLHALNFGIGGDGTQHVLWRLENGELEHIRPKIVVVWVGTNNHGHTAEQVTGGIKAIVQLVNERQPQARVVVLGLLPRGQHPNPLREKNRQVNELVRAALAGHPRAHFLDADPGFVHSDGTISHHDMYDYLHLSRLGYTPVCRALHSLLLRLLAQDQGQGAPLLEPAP
PAFAH2 FP inh – PAFAH2 enzyme inhibitors, primary screen, biochemical, fluorescence polarization, human; Platelet-activating factor acetylhydrolase 2, cytoplasmic (Homo sapiens), Q99487; inhibition, % at 3.39 µM; recombinant PAFAH2, FP-rhodamine activity probe; hit rate 0.99% among 340,000;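 active means inhibition above the mean over all tested compounds plus 3 SD, cut at about 30% in these data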;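 further: inhibitors block probe labeling of enzyme so polarization drops; 0% = enzyme with DMSO and 100% = wells lacking PAFAH2 protein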
An asterisk follows results filed as active; nt = no result given.

SMILES | ABHD4 inh | pPAFAH inh | HTRA1 inh | PAFAH1B2 inh | PAFAH1B3 FP inh | PAFAH2 FP inh
CCCCN(C(=O)c1cccc(-n2cccc2)c1)c1c(N)n(Cc2ccccc2)c(=O)[nH]c1=O | -1.5 | 33.2* | -11.1 | 1.8 | -5.3 | 6.5
C/C(=N/OC(=O)C1CC1c1ccccc1)c1ccccc1 (configuration not stated) | 2.4 | 13.1 | -2.0 | 46.1* | 6.3 | 31.6*
O=c1cc(SCc2ccc(Cl)cc2Cl)nc[nH]1 | 3.7 | nt | -0.4 | 24.8* | 5.6 | 3.2
COC(=O)[C@]12C[C@H](CC(=O)N3CCC(c4ccccc4)CC3)C(=O)N(CCC3=CCCCC3)C1=C[C@H](C(C)C)O[C@@H]2C1CC1 | -1.8 | nt | nt | nt | nt | nt
N/C(=N\OC(=O)Cc1ccccc1)c1ccc(Br)cc1 | -5.0 | 4.1 | -8.2 | 26.6* | 9.9 | -0.7
CCn1c(SCC(=O)N/N=C/C=C\c2ccco2)nc2ccccc21 | 10.8 | 24.9* | 2.2 | -3.5 | -5.7 | 4.7
CCCCOc1ccc(C(=O)NC2CCCCN(Cc3ccccc3C)C2=O)cc1 (configuration not stated) | -2.3 | nt | nt | nt | nt | nt
CCNc1nc(Oc2ccc(OC)cc2)cc(C(F)(F)F)n1 | -9.0 | 33.2* | -7.3 | -1.8 | 8.4 | 7.1
COc1ccc(NC(=O)COC(=O)c2ccc(O)cc2)c([N+](=O)[O-])c1 | -4.2 | 27.9* | -3.5 | -0.2 | 6.1 | 49.3*
COc1ccc(-c2cc(C(F)(F)F)nc(S(C)(=O)=O)n2)cc1 | -6.3 | 29.4* | -34.5 | -5.1 | 0.1 | -1.5
CCOC(=O)[C@@]12CCCC3=C1N(CCC3)C(=O)[C@H]2CC(=O)NCCCCc1ccccc1 | -3.4 | nt | nt | nt | nt | nt
CCOC(=O)[C@@]12CCCC3=C1N(CCC3)C(=O)[C@H]2CC(=O)NCCc1ccccc1OC | -10.1 | nt | nt | nt | nt | nt
Cc1ccc(SCC(=O)NCCC2=CCCCC2)cc1 | 1.9 | 5.2 | -6.1 | 50.3* | 1.0 | -2.4
Fc1cccc(NC(=S)NNc2ccccc2)c1 | 11.0 | 13.3 | 5.5 | 6.4 | -0.8 | 3.5
Cc1nc2ccccc2n1CCOc1ccc([N+](=O)[O-])cc1 | -0.4 | 29.6* | -1.8 | 5.8 | 7.8 | -3.1
COc1cccc(CCC(=O)Nc2cccc(S(=O)(=O)N3CCCC3)c2)c1OC | 1.5 | 0.5 | 0.4 | -5.0 | -6.4 | -3.4
CC1CCN(S(=O)(=O)c2ccc(Cl)s2)CC1 | 3.4 | 1.2 | -4.8 | 25.4* | 8.3 | -6.5
CN(Cc1ccc(F)cc1)C(=O)c1cccc(S(=O)(=O)NCc2ccccc2)c1 | -1.1 | 6.7 | -7.2 | 24.9* | 4.8 | -3.6
O=S(=O)(NCC(Nc1ccccc1)c1ccccc1)c1ccc(Cl)cc1 (configuration not stated) | -17.9 | 9.8 | -44.5 | 17.1 | -0.5 | 12.8
CC1=NN(C(N)=S)C(=O)C1N=Nc1c(C)cc(C)cc1C (configuration not stated) | 4.5 | 2.3 | 6.0 | 0.6 | 2.2 | 1.8
NC(=O)/C(=C/c1ccco1)C(N)=S | 12.0 | 25.8* | -0.8 | 10.1 | 16.2 | 6.7
N#Cc1c(-c2cccc(F)c2)cc(-c2ccccc2)nc1Br | -0.2 | 2.3 | -1.8 | -1.5 | 10.7 | -4.5
Cc1ccccc1NC(=O)CN1CCN(c2nc(-c3ccccc3)cs2)CC1 | -1.1 | nt | nt | nt | nt | nt
O=C(N1CCCCC1)C1(c2ccccc2)CCCCC1 | 3.4 | 1.5 | -0.7 | 29.6* | 3.0 | -3.1
CC(=O)N1CCN(c2ccc(Oc3ccc([N+](=O)[O-])c(C(F)(F)F)c3)cc2)CC1 | nt | 24.7* | 26.9 | 7.4 | 4.5 | -6.5
SMILES | ABHD4 inh | pPAFAH inh | HTRA1 inh | PAFAH1B2 inh | PAFAH1B3 FP inh | PAFAH2 FP inh
C=CCn1c(SCc2nc3sc(C(=O)O)c(C)c3c(=O)[nH]2)nnc1-c1ccccc1 | -5.2 | 3.3 | 7.5 | -1.3 | 7.0 | -7.8
O=C(OC12CCCN(C1)/C(=C/c1ccccc1)C2)c1cccc(F)c1 (configuration not stated) | 0.4 | nt | nt | nt | nt | nt
Cc1ccc(C2CCC3(CCC(=O)N3CCOC(=O)Nc3cccc(C#N)c3)CC2)cc1 (configuration not stated) | 2.6 | nt | nt | nt | nt | nt
O=C(Cc1ccc(Cl)cc1)N1CCc2ccccc2C1 | 4.4 | 7.7 | -3.7 | 6.4 | 0.2 | -0.4
O=C1C(=O)c2ccc(-c3ccccc3)cc2-c2ccccc21 | 5.8 | 18.9 | -6.7 | 9.4 | 58.0* | 51.2*
CCN(CC)c1ccc(NC2CC(=O)N(CCc3ccc(OC)cc3)C2=O)cc1 (configuration not stated) | 28.7 | 27.6* | 53.7* | 2.7 | 9.1 | 4.7
CC(NC(=O)COC(=O)C12CC3CC(CC(Br)(C3)C1)C2)c1ccccc1 (configuration not stated) | -3.3 | 3.3 | -14.9 | 40.5* | 1.9 | 13.5
Cc1ccc(C(=O)OCC(=O)c2ccc(CC(=O)N3CCOCC3)s2)cc1C | -4.4 | 27.1* | 0.8 | 2.4 | 2.7 | 11.2
COC(=O)[C@]12C[C@H](CC(=O)NCc3ccc(OC)c(OC)c3)C(=O)N(Cc3ccco3)C1=C[C@H](C(C)(C)C)O[C@@H]2C | 0.6 | nt | nt | nt | nt | nt
CN(CC(=O)Nc1ccc(F)cc1)C(=O)c1cccc(NS(=O)(=O)c2ccccc2)c1 | -13.6 | 29.5* | 0.6 | 0.4 | -1.3 | -2.6
CCNC(=O)OCCN1C(=O)CCC12CCC(c1ccc(Cl)cc1)CC2 (configuration not stated) | -2.1 | nt | nt | nt | nt | nt
O=C(c1nnc(Cc2ccc(Cl)cc2)o1)N1CCc2ccccc2C1 | -1.0 | 29.8* | -6.3 | 2.5 | -1.6 | 3.9
O=C(Nc1ccc(S(=O)(=O)Nc2nccs2)cc1)c1ccncc1 | -3.6 | nt | nt | nt | nt | nt
C[C@H]1C(=O)CC[C@@]23CCCN2C(=O)CCC[C@@H]13 | -8.4 | nt | nt | nt | nt | nt
O=c1c2ccccc2nc2n1C(CSCc1ccc(Cl)cc1Cl)CS2 (configuration not stated) | 5.8 | 3.6 | 6.3 | 39.3* | 9.9 | 11.5
COc1ccc(S[C@]2(C(=O)N3CCN(c4ncccn4)CC3)CC(=O)N(c3ccc(OC)cc3)[C@@H]2c2ccc(OC)cc2)cc1 | -11.2 | nt | nt | nt | nt | nt
